According to ChEMBL document CHEMBL3272166, “Quantitative structure-activity relationships in centrally acting imidazolidines structurally related to clonidine” (J Med Chem, 1977):

Assays:
[1] = system: Rattus norvegicus; assay: Hypotensive activity in iv dosed anesthetized normotensive Wistar rat assessed as maximal decrease in mean arterial pressure measured per gram of brain tissue; format: functional, Artery
[2] = system: Rattus norvegicus; assay: Hypotensive activity in iv dosed anesthetized normotensive Wistar rat assessed as maximal decrease in mean arterial pressure; format: functional, Artery; conditions: for ED30: Rattus norvegicus, Wistar, Artery, iv
Procedure, shortened: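 Male Wistar rats (190-220 g) anaesthetised with pentobarbitone sodium 75 mg/kg ip, kept at 37 ± 1 °C, ventilated and heparinised. Carotid arterial pressure recorded; animals outside 100–150 mmHg after ~20 min equilibration discarded. Graded iv doses in saline, with randomised agents and doses and one rat per experiment. Log-dose–response curves of maximal fall in mean pressure gave the dose (μmol/kg) for a 30% decrease (ED30).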

[3] = Apparent partition coefficient, log P in octanol and 0.1 M phosphate buffer at pH 7.4; format: physicochemical; conditions: octanol/0.1 M phosphate buffer
[4] = system: Rattus norvegicus; assay: Hypotensive activity in iv dosed anesthetized normotensive Wistar rat assessed as 30% decrease in mean arterial pressure; conditions: Artery

Structure (SMILES) | log(1/ED30) [1] | log(1/ED30) [2] | ED30 [2] [mg/kg] | logD [3] | ED30 [4] [mg/kg]
Cc1cccc(C)c1N=C1NCCN1.Cl | 2.14 | 0.85 | 0.032 | -1.54 | –
Cc1ccc(N=C2NCCN2)c(C)c1.Cl | 0.86 | -0.56 | 0.81 | -1.66 | –
Cl.c1ccc(NC2=NCCN2)cc1 | -0.42 | -2.1 | 25 | -1.92 | –
Cl.Clc1ccc(Cl)c(N=C2NCCN2)c1 | 0.03 | 0.32 | 0.15 | 0.65 | –
Cc1cc(Cl)ccc1N=C1NCCN1.Cl | 0.8 | -0.05 | 0.275 | -1.06 | –
Cc1cc(C)c(N=C2NCCN2)c(C)c1.Cl | 0.98 | -0.07 | 0.28 | -1.28 | –
Cc1ccc(N=C2NCCN2)c(Cl)c1.Cl | 1.07 | 0.68 | 0.053 | -0.48 | –
Brc1cc(Br)c(N=C2NCCN2)c(Br)c1.Cl | -0.65 | 0.28 | 0.58 | 2.24 | –
Cl.Clc1cc(Br)cc(Cl)c1N=C1NCCN1 | – | 1.03 | 0.06 | 1.97 | –
Cl.Clc1cccc(N=C2NCCN2)c1Cl | 1.13 | 1.37 | 0.013 | 0.57 | –
Cl.O=[N+]([O-])c1cc(Cl)c(N=C2NCCN2)c(Cl)c1 | -1.68 | -0.34 | 4.5 | 1.92 | –
Cl.Clc1cc(Cl)c(N=C2NCCN2)c(Cl)c1 | – | – | 0.021 | – | –
Cc1cc(Cl)c(N=C2NCCN2)c(Cl)c1.Cl | 0.87 | 1.22 | 0.021 | 0.73 | –
Brc1cccc(Br)c1N=C1NCCN1.Cl | 1.4 | 2.04 | 0.0055 | 1.21 | –
Cl.Clc1cccc(Cl)c1NC1=NCCN1 [CLONIDINE HYDROCHLORIDE] | 1.78 | 2.14 | – | – | 0.0027
Cc1cc(Cl)cc(Cl)c1N=C1NCCN1.Cl | 0.4 | 0.57 | 0.079 | 0.47 | –
Cc1cc(Cl)cc(C)c1N=C1NCCN1.Cl | 0.54 | 0.04 | 0.24 | -0.62 | –
Cl.Fc1cccc(Cl)c1N=C1NCCN1 | 1.13 | 1.47 | 0.0125 | 0.52 | –
Cc1cc(Br)cc(C)c1N=C1NCCN1.Cl | -0.1 | -0.36 | 0.7 | -0.28 | –
COc1cc(Cl)c(N=C2NCCN2)c(Cl)c1.Cl | -0.82 | -0.78 | 2 | 0.15 | –
Cl.Fc1cccc(F)c1N=C1NCCN1 | -0.22 | -0.29 | 0.6 | -0.16 | –
Cl.Clc1ccc(N=C2NCCN2)c(Cl)c1 | 0.58 | 0.68 | 0.061 | 0.29 | –
Cc1cc(C)c(N=C2NCCN2)c(Cl)c1.Cl | 0.83 | 0.52 | 0.08 | -0.36 | –
Cl.Clc1cccc(Br)c1N=C1NCCN1 | 1.72 | 2.22 | – | 0.87 | 0.0029
Cc1ccccc1N=C1NCCN1.Cl | 0.91 | -0.67 | 0.99 | -1.82 | –
Cl.Clc1ccccc1N=C1NCCN1 | 0.67 | 0.15 | 0.17 | -0.67 | –
Cc1cccc(Cl)c1N=C1NCCN1.Cl | 1.57 | 1.12 | 0.019 | -0.57 | –
